Experimental data: ChEMBL document CHEMBL4145575, “ent-Kaurane Diterpenoids with Neuroprotective Properties from Corn Silk ( Zea mays)” (2018)
Activity calls are given as the source filed them. No cut-off for these calls is given here.

Columns and labels:
[1] = test system: SH-SY5Y; assay: Neuroprotective activity against H2O2-induced cell death in human SH-SY5Y cells assessed as increase in cell viability up to 100 uM; assay type: functional, cell-based
Method in brief: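 SH-SY5Y cells were injured with H2O2, with test compounds up to 100 μM. Viability was read by MTT assay and compared with the H2O2 model group. Trolox served as positive control. Data were reported as means ± SEM.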

[2] = test system: SH-SY5Y; assay: Neuroprotective activity against H2O2-induced cell death in human SH-SY5Y cells assessed as increase in cell viability at 100 uM relative to control; assay type: functional
Method in brief: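 SH-SY5Y cells exposed to H2O2, with or without test compound; viability read by MTT assay and compared with the H2O2-only model group. Trolox served as positive control. Cell viability given as means ± SEM.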

[3] = test system: SH-SY5Y; assay: Neuroprotective activity against H2O2-induced morphological changes in human SH-SY5Y cells assessed as reduction in cell shrinkage after 4 hrs by phase contrast microscopic analysis; assay type: functional, cell-based
Method in brief: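 Cells were exposed to H2O2 (200 μM) for 4 h, in the presence or absence of compound at 25, 50 or 100 μM. Cell shrinkage and other morphology were viewed by phase contrast microscopy and compared with untreated control and H2O2-only cells.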

[4] = test system: SH-SY5Y; assay: Neuroprotective activity against H2O2-induced apoptosis in human SH-SY5Y cells assessed as reduction in nuclear fragmentation at 25 to 100 uM after 4 hrs by Hoechst 33258 staining based fluorescence microscopic analysis; assay type: functional, cell-based
Method in brief: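 SH-SY5Y cells were incubated with H2O2 (200 μM) for 4 h, with or without compound at 25, 50 or 100 μM. Nuclei were stained with the DNA dye Hoechst 33258. Chromatin condensation and fragmented nuclei were scored by fluorescence microscopy against untreated control and H2O2-only cells.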

[5] = test system: SH-SY5Y; assay: Neuroprotective activity against H2O2-induced apoptosis in human SH-SY5Y cells assessed as viable cells at 25 uM pretreated for 1 hr followed by H2O2-stimulation after 4 hrs by Annexin-V-FITC/propidium iodide staining based flow cytometry (reference value: 76%); assay type: functional; details: read-out: Activity
[6] = test system: SH-SY5Y; assay: Neuroprotective activity against H2O2-induced apoptosis in human SH-SY5Y cells assessed as early apoptotic cells at 25 uM pretreated for 1 hr followed by H2O2-stimulation after 4 hrs by Annexin-V-FITC/propidium iodide staining based flow cytometry (reference value: 6.4%); assay type: functional
[7] = test system: SH-SY5Y; assay: Neuroprotective activity against H2O2-induced apoptosis in human SH-SY5Y cells assessed as late apoptotic cells at 25 uM pretreated for 1 hr followed by H2O2-stimulation after 4 hrs by Annexin-V-FITC/propidium iodide staining based flow cytometry (reference value: 15%); assay type: functional
[8] = test system: SH-SY5Y; assay: Neuroprotective activity against H2O2-induced apoptosis in human SH-SY5Y cells assessed as necrotic cells at 25 uM pretreated for 1 hr followed by H2O2-stimulation after 4 hrs by Annexin-V-FITC/propidium iodide staining based flow cytometry (reference value: 2.63%); assay type: functional
[9] = test system: SH-SY5Y; assay: Neuroprotective activity against H2O2-induced apoptosis in human SH-SY5Y cells assessed as viable cells at 50 uM pretreated for 1 hr followed by H2O2-stimulation after 4 hrs by Annexin-V-FITC/propidium iodide staining based flow cytometry (reference value: 76%); assay type: functional; details: read-out: Activity
[10] = test system: SH-SY5Y; assay: Neuroprotective activity against H2O2-induced apoptosis in human SH-SY5Y cells assessed as early apoptotic cells at 50 uM pretreated for 1 hr followed by H2O2-stimulation after 4 hrs by Annexin-V-FITC/propidium iodide staining based flow cytometry (reference value: 6.4%); assay type: functional
[11] = test system: SH-SY5Y; assay: Neuroprotective activity against H2O2-induced apoptosis in human SH-SY5Y cells assessed as late apoptotic cells at 50 uM pretreated for 1 hr followed by H2O2-stimulation after 4 hrs by Annexin-V-FITC/propidium iodide staining based flow cytometry (reference value: 15%); assay type: functional
[12] = test system: SH-SY5Y; assay: Neuroprotective activity against H2O2-induced apoptosis in human SH-SY5Y cells assessed as necrotic cells at 50 uM pretreated for 1 hr followed by H2O2-stimulation after 4 hrs by Annexin-V-FITC/propidium iodide staining based flow cytometry (reference value: 2.63%); assay type: functional
[13] = test system: SH-SY5Y; assay: Neuroprotective activity against H2O2-induced apoptosis in human SH-SY5Y cells assessed as viable cells at 100 uM pretreated for 1 hr followed by H2O2-stimulation after 4 hrs by Annexin-V-FITC/propidium iodide staining based flow cytometry (reference value: 76%); assay type: functional; details: read-out: Activity
[14] = test system: SH-SY5Y; assay: Neuroprotective activity against H2O2-induced apoptosis in human SH-SY5Y cells assessed as early apoptotic cells at 100 uM pretreated for 1 hr followed by H2O2-stimulation after 4 hrs by Annexin-V-FITC/propidium iodide staining based flow cytometry (reference value: 6.4%); assay type: functional
[15] = test system: SH-SY5Y; assay: Neuroprotective activity against H2O2-induced apoptosis in human SH-SY5Y cells assessed as late apoptotic cells at 100 uM pretreated for 1 hr followed by H2O2-stimulation after 4 hrs by Annexin-V-FITC/propidium iodide staining based flow cytometry (reference value: 15%); assay type: functional
[16] = test system: SH-SY5Y; assay: Neuroprotective activity against H2O2-induced apoptosis in human SH-SY5Y cells assessed as necrotic cells at 100 uM pretreated for 1 hr followed by H2O2-stimulation after 4 hrs by Annexin-V-FITC/propidium iodide staining based flow cytometry (reference value: 2.63%); assay type: functional

Row | Structure (SMILES) | Activity [1] | Activity [2] | further results
1 | COC(=O)[C@]1(C)CC[C@H](O)[C@@]2(C)[C@@H]3CC[C@@H]4C[C@]3(C=C4C(=O)O)CC[C@@H]21 | inactive | – | –
2 | C[C@@]1(O)[C@H](O)CC[C@@]2(C)[C@@H]3CC[C@@H]4C[C@@]3(CC[C@H]12)C[C@@H]4C(=O)O | – | >10% | –
3 | C[C@@]12CCC[C@@](C)(O)[C@H]1CC[C@]13C=C(C(=O)O)[C@H](CC[C@H]12)C3 | – | >10% | Activity [3]: Dose-dependent effect; Activity [4]: Active; viability at 25 µM [5]: 86.2%; Activity [6]: 3.23%; Activity [7]: 9.28%; Activity [8]: 1.29%; viability at 50 µM [9]: 90%; Activity [10]: 3.93%; Activity [11]: 5.34%; Activity [12]: 0.727%; viability at 100 µM [13]: 90%; Activity [14]: 2.58%; Activity [15]: 5.94%; Activity [16]: 1.44%
4 | C[C@@]1(CO)C[C@@H](O)C[C@]2(C)[C@@H]1CC[C@@]13C[C@@H](CC[C@H]12)[C@@H](C(=O)O)C3 | inactive | – | –
5 | C[C@@]1(O)[C@H](O)CC[C@@]2(C)[C@@H]3CC[C@@H]4C[C@]3(C=C4C(=O)O)CC[C@H]12 | inactive | – | –
6 | COC(=O)[C@]1(C)C[C@@H](O)C[C@@]2(C)[C@@H]3CC[C@@H]4C[C@@]3(CC[C@@H]21)C[C@@H]4C(=O)O | inactive | – | –
7 | C[C@@]12CCC[C@@](C)(C=O)[C@H]1CC[C@@]13C=C(C(=O)O)[C@@H](C1)[C@@H](O)C[C@H]32 | – | >10% | –
8 | C[C@@]1(CO)C[C@@H](O)C[C@]2(C)[C@@H]1CC[C@]13C=C(C(=O)O)[C@H](CC[C@H]12)C3 | inactive | – | –
9 | C[C@@]12C[C@H](O)C[C@@](C)(C(=O)O)[C@H]1CC[C@@]13C[C@@H](CC[C@H]12)[C@@H](C(=O)O)C3 | inactive | – | –
10 | C[C@@]1(CO)CC(=O)C[C@]2(C)[C@@H]1CC[C@@]13C[C@@H](CC[C@H]12)[C@@H](C(=O)O)C3 | – | >10% | –
11 | C[C@@]12CCC[C@@](C)(C(=O)O)[C@H]1CC[C@@]13C[C@@H](CC[C@H]12)[C@](O)(CO)C3 | inactive | – | –
12 | C[C@@]12C[C@H](O)C[C@@](C)(C=O)[C@H]1CC[C@]13C=C(C(=O)O)[C@H](CC[C@H]12)C3 | inactive | – | –
13 | COC(=O)[C@]1(C)C[C@@H](O)C[C@@]2(C)[C@@H]3CC[C@@H]4C[C@]3(C=C4C(=O)O)CC[C@@H]21 | inactive | – | –
14 | CC1(C)[C@H](O)[C@@H](O)C[C@]2(C)[C@@H]1CC[C@]13C=C(C(=O)O)[C@H](CC[C@H]12)C3 | – | >10% | –
15 | C[C@@]12CCC[C@@](C)(C(=O)O)[C@H]1CC[C@]13C=C(C(=O)O)[C@H](CC[C@H]12)C3 | inactive | – | –
